Assays:
Format in all cases: cell-based
Nitric oxide synthase 3 = molecular target: T1, Nitric oxide synthase 3 (Homo sapiens, UniProt P29474); experiment: Inhibition of human eNOS expressed in HEK293 cells assessed as NO production by transient transfection assay
T1 sequence (P29474 whole entry): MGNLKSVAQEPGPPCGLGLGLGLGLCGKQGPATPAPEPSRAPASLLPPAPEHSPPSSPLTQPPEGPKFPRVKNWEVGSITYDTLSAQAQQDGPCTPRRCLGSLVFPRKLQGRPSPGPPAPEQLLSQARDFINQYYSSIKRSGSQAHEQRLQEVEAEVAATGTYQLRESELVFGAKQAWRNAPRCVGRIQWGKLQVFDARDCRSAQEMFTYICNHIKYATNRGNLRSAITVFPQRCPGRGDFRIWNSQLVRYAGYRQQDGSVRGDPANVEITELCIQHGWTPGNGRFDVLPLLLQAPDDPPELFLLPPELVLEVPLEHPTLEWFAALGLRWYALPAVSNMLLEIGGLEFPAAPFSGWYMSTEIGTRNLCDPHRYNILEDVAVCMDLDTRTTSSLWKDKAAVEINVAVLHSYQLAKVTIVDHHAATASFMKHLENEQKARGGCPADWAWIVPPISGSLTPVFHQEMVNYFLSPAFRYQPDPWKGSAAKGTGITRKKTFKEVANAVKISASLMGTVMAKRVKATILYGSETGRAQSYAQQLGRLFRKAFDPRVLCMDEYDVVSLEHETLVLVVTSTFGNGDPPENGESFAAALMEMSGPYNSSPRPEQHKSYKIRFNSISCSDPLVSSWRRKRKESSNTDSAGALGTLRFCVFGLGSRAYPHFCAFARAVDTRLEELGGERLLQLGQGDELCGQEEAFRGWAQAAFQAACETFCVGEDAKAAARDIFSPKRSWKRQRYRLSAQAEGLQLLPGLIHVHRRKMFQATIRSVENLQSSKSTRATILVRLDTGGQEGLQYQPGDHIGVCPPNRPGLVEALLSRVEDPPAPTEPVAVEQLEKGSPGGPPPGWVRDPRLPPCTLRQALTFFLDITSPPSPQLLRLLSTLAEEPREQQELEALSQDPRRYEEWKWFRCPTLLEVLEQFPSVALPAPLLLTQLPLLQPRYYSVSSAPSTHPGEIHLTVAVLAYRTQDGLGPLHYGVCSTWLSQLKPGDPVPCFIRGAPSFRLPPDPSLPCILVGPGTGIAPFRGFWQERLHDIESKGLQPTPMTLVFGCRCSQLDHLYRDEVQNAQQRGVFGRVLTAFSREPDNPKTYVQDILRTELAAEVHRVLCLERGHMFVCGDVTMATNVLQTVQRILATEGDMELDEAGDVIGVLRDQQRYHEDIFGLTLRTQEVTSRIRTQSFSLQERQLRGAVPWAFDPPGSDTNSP
Summary of the method: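 HEK293 cells grown to ~70% confluence in DMEM/10% FBS with pen/strep, transfected with 15 µg human eNOS plasmid plus Fugene 6 (3:1 µL:µg), 4 h at 37 °C, 10% CO2. Cells replated at 5 × 10⁵/mL, compound added at once, 24 h incubation, then A23187 (83 nM final). After 18 h, NO read by DAN fluorescence.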

Nitric oxide synthase 1 [1] = molecular target: T2, Nitric oxide synthase 1 (Homo sapiens, UniProt P29475); experiment: Inhibition of human nNOS expressed in HEK293 cells assessed as NO production by transient transfection assay
[2] = molecular target: T3, Nitric oxide synthase 3 (Homo sapiens) (UniProt P29474); experiment: Inhibition of human eNOS expressed in HEK293 cells assessed as NO production at 100 uM by transient transfection assay relative to BBS-4
T3 sequence (whole entry): T1 sequence (P29474 whole entry)
Summary of the method: (§1)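 HEK293 cells transiently transfected with human eNOS (15 µg plasmid) or nNOS (10 µg plasmid), Fugene 6 at 3:1 µL:µg, 4 h at 37 °C, 10% CO2. Plated at 5 × 10⁵ cells/mL with compound; SEITU 100 µM final as positive control. After 24 h, activated with A23187 (83 nM final, eNOS) or ionomycin (30 µM final, nNOS). After 18 h more, NO read by DAN fluorescence. Inhibition is relative to the maximal inhibition by the control dimerization inhibitor. 3 runs, 10-point curves, n = 3/point.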

[3] = molecular target: Nitric oxide synthase, inducible (Homo sapiens, UniProt P35228); experiment: Inhibition of human iNOS expressed in HEK293 cells assessed as NO production by transient transfection assay
Summary of the method: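 HEK293 cells grown to ~70% confluence in DMEM/10% FBS with pen/strep. Cells transiently transfected with 10 µg human or murine iNOS plasmid (Fugene 6), 4 h at 37 °C, 10% CO2. Trypsinized, plated at 5 × 10⁵ cells/mL and dosed at once; 1400W 100 µM final as positive control. After 18 h, NO read as DAN fluorescence (10 µg/mL, 20 min RT, then NaOH). EC50 from 3 runs, 10-point curves, n = 8/point.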

Nitric oxide synthase 1 [4] = molecular target: T2, Nitric oxide synthase 1; experiment: Inhibition of human nNOS expressed in HEK293 cells assessed as NO production at 10 uM by transient transfection assay relative to BBS-4; summary of the method: as §1

Nitric oxide synthase, inducible, sequence (P35228 whole entry): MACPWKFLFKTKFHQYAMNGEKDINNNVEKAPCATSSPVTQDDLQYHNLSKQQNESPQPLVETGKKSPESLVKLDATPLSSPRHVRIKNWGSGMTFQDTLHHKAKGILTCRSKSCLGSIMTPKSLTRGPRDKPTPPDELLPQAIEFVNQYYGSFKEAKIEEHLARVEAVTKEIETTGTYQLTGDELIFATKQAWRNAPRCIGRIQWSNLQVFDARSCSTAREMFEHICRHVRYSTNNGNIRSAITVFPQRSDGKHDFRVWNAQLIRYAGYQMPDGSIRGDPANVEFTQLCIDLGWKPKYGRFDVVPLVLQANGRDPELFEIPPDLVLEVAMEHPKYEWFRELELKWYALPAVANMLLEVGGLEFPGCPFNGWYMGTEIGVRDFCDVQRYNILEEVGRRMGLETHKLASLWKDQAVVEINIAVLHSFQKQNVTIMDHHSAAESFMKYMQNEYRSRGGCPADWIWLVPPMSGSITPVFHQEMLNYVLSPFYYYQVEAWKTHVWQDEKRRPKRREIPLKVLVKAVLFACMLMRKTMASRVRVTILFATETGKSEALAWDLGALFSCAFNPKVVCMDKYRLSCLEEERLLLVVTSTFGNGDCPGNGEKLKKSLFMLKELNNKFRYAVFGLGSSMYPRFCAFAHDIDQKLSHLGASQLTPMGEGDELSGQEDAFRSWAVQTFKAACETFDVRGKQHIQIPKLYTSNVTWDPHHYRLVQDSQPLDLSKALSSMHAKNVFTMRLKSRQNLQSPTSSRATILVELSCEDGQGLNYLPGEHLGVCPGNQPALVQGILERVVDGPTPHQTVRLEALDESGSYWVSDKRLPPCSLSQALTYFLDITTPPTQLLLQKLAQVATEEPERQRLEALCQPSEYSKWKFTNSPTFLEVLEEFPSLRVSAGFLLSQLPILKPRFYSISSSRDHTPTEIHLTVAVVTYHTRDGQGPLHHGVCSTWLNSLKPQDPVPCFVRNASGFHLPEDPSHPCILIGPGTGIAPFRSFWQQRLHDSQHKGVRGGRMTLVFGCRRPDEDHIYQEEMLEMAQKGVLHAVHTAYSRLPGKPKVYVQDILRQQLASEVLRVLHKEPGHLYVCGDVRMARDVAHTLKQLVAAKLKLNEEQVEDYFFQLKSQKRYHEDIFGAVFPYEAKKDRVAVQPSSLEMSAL
T2 sequence (P29475 whole entry): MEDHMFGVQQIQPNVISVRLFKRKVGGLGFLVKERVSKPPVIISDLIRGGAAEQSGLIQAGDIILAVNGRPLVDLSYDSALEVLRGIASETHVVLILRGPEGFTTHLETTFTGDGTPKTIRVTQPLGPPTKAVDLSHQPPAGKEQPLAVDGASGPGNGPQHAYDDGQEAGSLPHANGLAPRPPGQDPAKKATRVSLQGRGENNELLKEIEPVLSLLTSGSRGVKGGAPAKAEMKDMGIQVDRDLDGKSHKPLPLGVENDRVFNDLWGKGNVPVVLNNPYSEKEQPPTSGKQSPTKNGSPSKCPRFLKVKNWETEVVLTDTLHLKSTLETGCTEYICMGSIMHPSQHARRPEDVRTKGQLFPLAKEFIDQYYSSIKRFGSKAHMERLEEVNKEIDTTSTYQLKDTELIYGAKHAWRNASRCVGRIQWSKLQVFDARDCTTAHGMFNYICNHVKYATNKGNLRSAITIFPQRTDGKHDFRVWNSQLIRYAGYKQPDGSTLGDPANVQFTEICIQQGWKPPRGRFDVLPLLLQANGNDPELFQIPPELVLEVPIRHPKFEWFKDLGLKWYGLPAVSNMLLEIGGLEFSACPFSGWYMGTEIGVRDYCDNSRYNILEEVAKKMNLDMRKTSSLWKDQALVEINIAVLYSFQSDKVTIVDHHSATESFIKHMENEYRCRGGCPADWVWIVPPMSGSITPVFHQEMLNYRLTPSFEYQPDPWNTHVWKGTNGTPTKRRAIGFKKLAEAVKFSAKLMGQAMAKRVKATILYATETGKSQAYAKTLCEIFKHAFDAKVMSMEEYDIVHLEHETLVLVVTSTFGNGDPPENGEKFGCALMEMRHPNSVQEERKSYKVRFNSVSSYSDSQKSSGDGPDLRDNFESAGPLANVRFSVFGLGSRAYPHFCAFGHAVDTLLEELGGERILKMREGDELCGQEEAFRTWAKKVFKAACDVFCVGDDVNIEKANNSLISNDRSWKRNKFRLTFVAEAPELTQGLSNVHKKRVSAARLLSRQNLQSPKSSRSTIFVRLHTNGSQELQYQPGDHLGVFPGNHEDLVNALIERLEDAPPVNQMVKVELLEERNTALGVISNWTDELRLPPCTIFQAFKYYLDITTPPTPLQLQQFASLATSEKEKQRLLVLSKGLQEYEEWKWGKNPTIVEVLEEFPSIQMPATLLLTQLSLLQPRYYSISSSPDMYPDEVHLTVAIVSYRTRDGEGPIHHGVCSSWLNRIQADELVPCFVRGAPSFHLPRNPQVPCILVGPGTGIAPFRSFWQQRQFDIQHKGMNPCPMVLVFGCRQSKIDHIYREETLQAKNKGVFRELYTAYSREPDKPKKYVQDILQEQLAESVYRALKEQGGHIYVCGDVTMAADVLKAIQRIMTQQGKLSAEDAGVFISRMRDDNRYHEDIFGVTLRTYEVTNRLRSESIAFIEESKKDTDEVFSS

Compound | EC50 (Nitric oxide synthase 3) [nM] | EC50 (Nitric oxide synthase 1 [1]) [nM] | inhibition [2] [%] | EC50 [3] [nM] | inhibition (Nitric oxide synthase 1 [4]) [%]
Cc1ncsc1C(=O)N(Cc1cc(=O)[nH]c2c(Cl)cccc12)c1cccc(Cl)c1 | > 100000 | > 10000 | < 50 | 1300 | < 50
Cc1ncsc1C(=O)N(Cc1cc(=O)[nH]c2c(F)cccc12)c1ccccc1Cl | > 100000 | > 10000 | < 50 | 13000 | < 50
Cc1ncsc1C(=O)N(Cc1cc(=O)[nH]c2c1CCCC2)c1cccc(Cl)c1 | – | – | – | 1140 | –
Cc1ncsc1C(=O)N(Cc1cc(=O)[nH]c2ccc(F)cc12)c1cccc(Cl)c1 | > 100000 | > 10000 | < 50 | 300 | < 50
Cc1ncsc1C(=O)N(Cc1cc(=O)[nH]c2cccc(F)c12)c1cccc(Cl)c1 | > 100000 | > 10000 | < 50 | 500 | < 50
O=C(c1ccco1)N(Cc1cc(=O)[nH]c2c(F)cccc12)c1ccccc1 | > 100000 | > 10000 | < 50 | 1100 | < 50
Cc1cccnc1C(=O)N(Cc1cc(=O)[nH]c2c(F)cccc12)c1cccc(Cl)c1 | > 100000 | 4100 | < 50 | 420 | –
Cc1ncsc1C(=O)N(Cc1cc(=O)[nH]c2ccccc12)c1ccccc1 | > 100000 | > 10000 | < 50 | 500 | < 50
O=C(C1CCCC1)N(Cc1cc(=O)[nH]c2c(F)cccc12)c1cccc(Cl)c1 | > 100000 | 10300 | < 50 | 770 | –
Cc1ncsc1C(=O)N(Cc1cncc2c(F)cccc12)c1cccc(Cl)c1 | – | – | – | 760 | –
Cc1ncsc1C(=O)N(Cc1cc(=O)oc2c(F)c(F)ccc12)c1cccc(Cl)c1 | – | – | – | 840 | –
COc1cccc(N(Cc2cc(=O)[nH]c3c(F)cccc23)C(=O)c2scnc2C)c1 | > 100000 | > 10000 | < 50 | 990 | < 50
Cc1ncsc1C(=O)N(Cc1cc(=O)oc2c(F)cccc12)c1cccc(Cl)c1 | – | – | – | 2000 | –
O=C(c1ccco1)N(Cc1cc(=O)[nH]c2ccccc12)c1ccccc1 | > 100000 | > 10000 | < 50 | 1300 | < 50
Cc1ncccc1C(=O)N(Cc1cc(=O)[nH]c2c(F)cccc12)c1cccc(Cl)c1 | > 100000 | 7900 | < 50 | 350 | –

Now those with a lower EC50 [3], led by results:

EC50 (Nitric oxide synthase 3) [nM] | EC50 (Nitric oxide synthase 1 [1]) [nM] | inhibition [2] [%] | EC50 [3] [nM] | inhibition (Nitric oxide synthase 1 [4]) [%] | Compound
> 100000 | > 10000 | < 50 | 240 | < 50 | Cc1ncsc1C(=O)N(Cc1cc(=O)[nH]c2c(F)cccc12)c1ccc(Cl)cc1
> 100000 | > 10000 | < 50 | 200 | < 50 | Cc1ncsc1C(=O)N(Cc1cc(=O)[nH]c2c(F)cccc12)c1ccccc1
37000 | > 10000 | – | 200 | < 50 | Cc1ncsc1C(=O)N(Cc1cncc2c(F)c(F)ccc12)c1cccc(Cl)c1
> 100000 | > 10000 | < 50 | 170 | < 50 | Cc1ncsc1C(=O)N(Cc1cc(=O)[nH]c2ccccc12)c1cccc(Cl)c1
> 100000 | > 10000 | < 50 | 100 | < 50 | Cc1cccc(N(Cc2cc(=O)[nH]c3c(F)cccc23)C(=O)c2scnc2C)c1
13000 | 2100 | – | 89 | – | Cc1cnccc1C(=O)N(Cc1cc(=O)[nH]c2c(F)cccc12)c1cccc(Cl)c1
15000 | – | – | 62 | – | Cc1ncsc1C(=O)N(Cc1cc(=O)[nH]c2c(F)cccc12)c1cccc(F)c1
> 100000 | 2700 | < 50 | 56 | 2.7 | Cc1ncsc1C(=O)N(Cc1cc(=O)[nH]c2c(F)cccc12)c1cccc(C#N)c1
33000 | 3400 | – | 53 | – | Cc1ncsc1C(=O)N(Cc1cc(=O)[nH]c2cc(F)ccc12)c1cccc(Cl)c1
> 100000 | – | < 50 | 53 | – | O=C(c1cncs1)N(Cc1cc(=O)[nH]c2c(F)cccc12)c1cccc(Cl)c1
41000 | 2200 | – | 49 | – | Cc1ccncc1C(=O)N(Cc1cc(=O)[nH]c2c(F)cccc12)c1cccc(Cl)c1
6800 | 500 | – | 16 | – | Cc1noc(C)c1C(=O)N(Cc1cc(=O)[nH]c2c(F)cccc12)c1cccc(Cl)c1

— ChEMBL document CHEMBL1138485, “Discovery of inducible nitric oxide synthase (iNOS) inhibitor development candidate KD7332, part 1: Identification of a novel, potent, and selective series of quinolinone iNOS dimerization inhibitors that are orally active in rodent pain models” (J Med Chem, 2009)
